We go through 23 compounds from PubChem BioAssay.

Each structure is given as a SMILES string. A number with no mark means an inactive call. Inconclusive results are not listed. Calls of active or inactive are those of the source.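 How the source made its calls, unless noted: active means viability increase at or above a cutoff of the median across tested compounds plus 3 SD (cut at about 8.5% in these data, passing the limit was not always enough); inconclusive means some gains above the cutoff, reason not given; inactive means the rest.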

Test [1] is described as follows: S. cerevisiae growth inhibition in permissive medium (OD615), pilot counter-assay for S. cerevisiae lifespan shortening project, permissive growth control (AID 705;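 active means growth inhibition above 25% in both replicates, a cutoff set 3 SD above the mean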). The conditions noted are these: OD615, 24 h, at 10 µM, stronger effect = higher value. Summed up:
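System: Engineered DeaD yeast | Buffer or medium: SC raffinose/galactose permissive medium | Incubation: Cells pre-grown 4 h, then 24 h compound exposure, 30 °C humidified | Measured by: Absorbance (optical density) at 615 nm | Read-out: Reduction in yeast growth (OD615)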

Test [2] can be described thus: S. cerevisiae growth inhibition in restrictive medium, OD615, pilot screen, restrictive growth control, yeast lifespan reduction project (AID 706;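 active means growth inhibition above a set limit, 3 SD over mean compound inhibition, in both replicates, cut at about 43% in these data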;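 further: modified DeaD lifespan yeast strain shifted to restrictive glucose medium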). The settings on record: OD615, 48 h, at 10 µM, stronger effect = higher value. Summed up:
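Material: modified S. cerevisiae; Medium: glucose-based CSMM-D restrictive medium; Compound dosing: one concentration, 10 µM final, 0.25% DMSO; Incubation: 48 h compound exposure at 30 °C; Measured by: OD615.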

A short description of test [3]: doxorubicin toxicity protection in MRP-1 cells – H69AR cells, CellTiter-Glo, duplicate, MRP-1 activator project, pilot screen (AID 807).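 Further: compound pretreatment 18-22 h then 72 h combined with doxorubicin; 0% = doxorubicin alone and 100% = vehicle without doxorubicin.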 The conditions noted are these: H69AR viability with doxorubicin, CellTiter-Glo luminescence; at 10 µM; stronger effect = higher value. A general note: In ATP-based viability assays light output follows the ATP content of the culture.
The nature of test [4]: viability of HCT116 without oncogenic beta-catenin – human colon tumor cells, pilot screen (AID 823;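 active means cell viability at or below a set limit in both duplicate runs, the limit being the all-compound median minus 4 SD, cut at about 23% in these data, passing the limit was not always enough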;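 further: 0% = wells killed by 20 µM Hyamine and 100% = untreated DMSO cell wells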). The conditions noted are these: HCT116 beta-catenin knockout viability, CellTiter-Glo, 60 h; at 10 µM; stronger effect = lower value.
Test [5] in a line: viability of PTEN-null HCT116 cells – cell-based, HCT116 clonal line, CellTiter-Glo, pilot screen (AID 824;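 active means viability at or below 27.92% in each of two runs, the all-compound median minus 4 SD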;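 further: 0% = 20 µM Hyamine control and 100% = vehicle cell control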). The conditions noted are these: HCT116 PTEN-deleted viability, 60 h, at 10 µM, stronger effect = lower value.
A short description of test [6]: RAM pathway blockade in budding yeast – dse1pr::URA3 reporter, 5-FOA selection, pilot screen (AID 869;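 active means inhibition over a set limit, the all-compound mean plus 3 SD, in both replicate runs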;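 further: 0% = DMSO wells with no growth and 100% = 10 µM 1-NA-PP1 with full growth; RAM network block rescues cells from 5-FOA so hits raise OD615 growth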). The conditions noted are these: S. cerevisiae dse1pr::URA3 5-FOA growth, OD615, 2 d; at 10 µM; stronger effect = higher value; strain carries analog-sensitive mutant Cbk1 kinase.
Test [7] is described as follows: RAM signaling pathway blockade in yeast – S. cerevisiae, Pdr1DBD-CYC8 efflux-inhibited sensitized strain, primary screen (AID 1298;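 active means RAM network inhibition above 8.4% in each of two replicates, 3 SD over the compound average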;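 further: 0% = DMSO untreated cells without growth and 100% = 10 µM 1-NA-PP1 full growth; higher means more yeast growth rescued from 5-FOA killing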). The conditions noted are these: S. cerevisiae cbk1-as DSE1-URA3 strain, 5-FOA growth OD615, 2 d; at 50 µM; stronger effect = higher value.

Usually viability stands for a read-out of living cells in per cent, often relative to untreated cells. Broadly, the inhibition is the relative decrease from the control value, in per cent. As for `CC(C)(Oc1ccc(Cl)cc1)C(=O)Nc1cccnc1`, the growth inhibition in test [1] is -4.86%; in test [2], -6.65%. Further, the viability increase in test [3] is -3.43%. In addition, the viability was 92.6% in test [4] and 83.1% in test [5]. Moreover, the inhibition in test [6] was 0.405%. Moreover, the RAM network inhibition in test [7] is 1.94%.
In the case of `COC(=O)C1Sc2[nH]c(=O)sc2C(c2ccc(Cl)cc2)C1C(=O)OC` (stereo unspecified), the growth inhibition in test [1] and in test [2] was -14.8% throughout. The viability increase in test [3] is -5.67%. The viability in test [4] was 91.3%; in test [5], 88.7%. The inhibition in test [6] is 4.36%. In test [7], the RAM network inhibition was 2.45%.
As for `O=C(NCCc1ccc(Cl)cc1)C1CC(=O)N(C2CCCCC2)C1` (stereo unspecified), the growth inhibition in test [1] was -4.04%; in test [2], -5.98%. Further, in test [3], the viability increase is -0.99%. Also, the viability was 94.6% in test [4] and 101% in test [5]. Also, the inhibition in test [6] is 1.06%. Besides, the RAM network inhibition in test [7] was 0.58%.
Regarding `CCOCCCNC(=O)C(c1ccc(OC)cc1)N(Cc1ccc2c(c1)OCO2)C(=O)CNC(C)=O` (stereo unspecified), the growth inhibition in test [1] is -6.78%; in test [2] it was 3.73%. Also, the viability increase in test [3] was 2.19%. In addition, the viability was 104% in test [4] and 107% in test [5]. The inhibition in test [6] is 1.34%. Further, the RAM network inhibition in test [7] was 4.4%.
Take `Cc1cc(NC(=O)Nc2cccc3ccccc23)no1`: the values for the growth inhibition in test [1] and in test [2] were -3.55% and 1.52%, respectively. Also, in test [3], the viability increase is -4%. For the same compound, the viability in test [4] was 95.3%; in test [5], 89.1%. The inhibition in test [6] is -0.175%. Besides, the RAM network inhibition in test [7] is 5.09%.
For the compound `C=CCn1c(-c2ccc(N)cc2)nc2ccccc21`, the growth inhibition was -6.82% in test [1] and 3.25% in test [2]. For the same compound, the viability increase in test [3] was -3.72%. Also, the viability was 93.3% in test [4] and 80.1% in test [5]. The inhibition in test [6] is 1.5%. Besides, in test [7], the RAM network inhibition is 1.23%.
In the case of `CCOC(=O)C1=C(SCC(=O)Nc2ccccc2)NC(=O)C(C#N)C12CCCCC2` (stereo unspecified), the growth inhibition is -8.66% in test [1] and -7.72% in test [2]. In addition, in test [3], the viability increase was -2.95%. The viability in test [4] was 85.1%; in test [5], 91.5%. The inhibition in test [6] was 1.71%. Moreover, in test [7], the RAM network inhibition is 2.44%.
In the case of `CC1CN(c2nc3c(c(=O)[nH]c(=O)n3C)n2Cc2ccccc2F)CC(C)O1` (stereo unspecified), the growth inhibition was -3.05% in test [1] and 2.61% in test [2]. The viability increase in test [3] was -1.3%. The viability was 99.1% in test [4] and 90.7% in test [5]. Besides, the inhibition in test [6] is 1.68%. The RAM network inhibition in test [7] was 0.95%.
Turning to `CC(C)CC1(C(=O)O)NC(c2ccccc2O)C2C(=O)N(C(C)C)C(=O)C21` (stereo unspecified), the values for the growth inhibition in test [1] and in test [2] were 3.45% and 3.48%, respectively. Besides, the viability increase in test [3] is -0.07%. Further, the viability is 102% in test [4] and 99.3% in test [5]. For the same compound, in test [6], the inhibition was 1.27%. Moreover, in test [7], the RAM network inhibition was 3.59%.
For `COc1ccc(CN(C)C2CCCCC2)cc1`, the results for the growth inhibition in test [1] and in test [2] were -16.4% and -4.68%, respectively. The viability increase in test [3] was 0.58%. In addition, the results for the viability in test [4] and in test [5] were 95.9% and 99%, respectively. Further, in test [6], the inhibition is 1.12%. Besides, the RAM network inhibition in test [7] was 4.95%.
On to `N#CCCN1CCN(S(=O)(=O)c2ccc(S(=O)(=O)N3CCCC3)cc2)CC1`, for which the results for the growth inhibition in test [1] and in test [2] were 0.995% and 7.04%, respectively. The viability increase in test [3] was 1.73%. Further, the values for the viability in test [4] and in test [5] were 101% and 104%, respectively. Also, the inhibition in test [6] was 1.29%. Besides, the RAM network inhibition in test [7] is 8.15%.
As for `CCCCC(=O)Nc1nc2c(OC)ccc(OC)c2s1`, the results for the growth inhibition in test [1] and in test [2] were -5.01% and 1.46%, respectively. For the same compound, the viability increase in test [3] is -2.98%. The viability in test [4] is 97.5%; in test [5], 98.3%. The inhibition in test [6] is 0.87%. The RAM network inhibition in test [7] was 3.86%.
As to `COc1cc(Br)c(CC(=O)O)cc1OC`, the growth inhibition in test [1] was -24.6%; in test [2], -13.7%. In addition, the viability increase in test [3] is -0.03%. Further, the viability was 98.2% in test [4] and 97.1% in test [5]. Moreover, the inhibition in test [6] is 2.38%. Also, the RAM network inhibition in test [7] is 3.76%.
As to `Cc1cc(C2N=C(N)Nc3nc4ccccc4n32)c(C)n1-c1ccccc1Cl` (stereo unspecified), the growth inhibition in test [1] is -0.255%; in test [2] it was -33.7%. For the same compound, the viability increase in test [3] was -4.14%. In addition, the viability in test [4] was 9.19% (active); in test [5], 16.7% (active). Further, in test [6], the inhibition is 2.92%. Also, the RAM network inhibition in test [7] was 3.79%.
Take `COC(=O)c1cc(Nc2cc(C)nc3ncnn23)cc(C(=O)OC)c1`: the results for the growth inhibition in test [1] and in test [2] were 7.62% and 11%, respectively. For the same compound, the viability increase in test [3] was -3.2%. In addition, the viability in test [4] was 108%; in test [5], 97.1%. Moreover, in test [6], the inhibition was 1.31%. In addition, in test [7], the RAM network inhibition was 1.36%.
For `O=C(O)c1ccccc1SC1CC(=O)N(C2CCCCC2)C1=O` (stereo unspecified), the growth inhibition is -14.3% in test [1] and -1.75% in test [2]. Moreover, the viability increase in test [3] is -2.78%. Moreover, the viability in test [4] was 90.7%; in test [5] it was 94.3%. Also, in test [6], the inhibition is 1.17%. For the same compound, the RAM network inhibition in test [7] was 1.06%.
`CC(=O)N1c2ccccc2N(Cc2ccc(C)cc2C)C(=O)C1(C)C`: the growth inhibition in test [1] was -6.6%; in test [2], 5.81%. For the same compound, the viability increase in test [3] is -6.55%. For the same compound, the viability was 16% (active) in test [4] and 20.7% (active) in test [5]. The inhibition in test [6] is 1.14%. In addition, the RAM network inhibition in test [7] is 9.4%.
Regarding `CC1Cc2nc(SCC(=O)Nc3nccs3)n(Cc3ccccc3)c(=O)c2S1` (stereo unspecified), the growth inhibition in test [1] is 4.49%; in test [2], 8.66%. In test [3], the viability increase was -2.23%. The viability in test [4] is 94.8%; in test [5], 88.4%. Moreover, the inhibition in test [6] was 2.21%. For the same compound, the RAM network inhibition in test [7] was 3.83%.
As for `O=C(NO)c1ccc(C(=O)N(C2CCCCC2)C2CCCCC2)cc1`, the growth inhibition in test [1] is -0.05%; in test [2], 5.84%. For the same compound, the viability increase in test [3] was -5.78%. Moreover, the viability in test [4] is 17.2% (active); in test [5], 36.1%. Further, the inhibition in test [6] was 0.64%. For the same compound, the RAM network inhibition in test [7] was -1.08%.
With `COc1ccc(Cc2nnc(Nc3ccc(C)cc3C)[nH]c2=O)cc1`, the growth inhibition in test [1] is -10.4%; in test [2] it was -12.6%. Further, the viability increase in test [3] was -1.16%. Further, the figures for the viability in test [4] and in test [5] were 91.2% and 94.2%, respectively. In addition, the inhibition in test [6] was 1.08%. Further, in test [7], the RAM network inhibition is 7.16%.
`CC(C)NC(=O)c1cc2c(-c3ccc(Cl)cc3)nn(C)c2s1`: the growth inhibition in test [1] was -10.4%; in test [2], 3.42%. The viability increase in test [3] was -6.18%. Further, the results for the viability in test [4] and in test [5] were 74.5% and 76.8%, respectively. Further, the inhibition in test [6] is 3.84%. In addition, in test [7], the RAM network inhibition is 4.3%.
For `Cc1onc(-c2ccccc2Cl)c1C(=O)N(C)C1CCCCC1`, the growth inhibition in test [1] was -18.5%; in test [2], -9.2%. Further, in test [3], the viability increase was -2.42%. Also, the viability in test [4] is 46.5%; in test [5], 63.2%. In addition, the inhibition in test [6] was -0.15%. The RAM network inhibition in test [7] was 2.15%.
`Cc1nc2sc(C(c3ccccc3)N3CCN(C)CC3)c(O)n2n1` (stereo unspecified): the figures for the growth inhibition in test [1] and in test [2] were -3.65% and 8.75%, respectively. Moreover, the viability increase in test [3] was 0.48%. Besides, the results for the viability in test [4] and in test [5] were 100% and 103%, respectively. Further, the inhibition in test [6] is 2.15%. For the same compound, in test [7], the RAM network inhibition is 2.45%.
